The results in this text go back to ChEMBL document CHEMBL1122366, “Potential antiatherosclerotic agents. 3. Substituted benzoic and non benzoic acid analogues of cetaben” (1983).

Test [1] deals with Rattus norvegicus. The test is described as follows: In vivo triglyceride lowering activity when dosed as 0.01 % of the diet. The test is classed as functional. The essentials: (§1)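 Normal rats were dosed in the diet. Serum sterol and triglyceride levels were measured and expressed as the mean percent of control values. Significance versus control was reported at p < 0.05, 0.01 and 0.001.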

For test [2], the system named is Rattus norvegicus. The test is described as follows: In vivo triglyceride lowering activity when dosed at 0.03 % of the diet. The test is classed as functional. The essentials:
as §1

The test system of test [3] is Rattus norvegicus. The test is described as follows: In vivo sterol lowering activity when dosed as 0.03 % of the diet. The test is classed as functional. The essentials: as §1
In test [4] the target is T1, Sterol O-acyltransferase 1 (Rattus norvegicus) (UniProt O70536).
T1 sequence (whole entry): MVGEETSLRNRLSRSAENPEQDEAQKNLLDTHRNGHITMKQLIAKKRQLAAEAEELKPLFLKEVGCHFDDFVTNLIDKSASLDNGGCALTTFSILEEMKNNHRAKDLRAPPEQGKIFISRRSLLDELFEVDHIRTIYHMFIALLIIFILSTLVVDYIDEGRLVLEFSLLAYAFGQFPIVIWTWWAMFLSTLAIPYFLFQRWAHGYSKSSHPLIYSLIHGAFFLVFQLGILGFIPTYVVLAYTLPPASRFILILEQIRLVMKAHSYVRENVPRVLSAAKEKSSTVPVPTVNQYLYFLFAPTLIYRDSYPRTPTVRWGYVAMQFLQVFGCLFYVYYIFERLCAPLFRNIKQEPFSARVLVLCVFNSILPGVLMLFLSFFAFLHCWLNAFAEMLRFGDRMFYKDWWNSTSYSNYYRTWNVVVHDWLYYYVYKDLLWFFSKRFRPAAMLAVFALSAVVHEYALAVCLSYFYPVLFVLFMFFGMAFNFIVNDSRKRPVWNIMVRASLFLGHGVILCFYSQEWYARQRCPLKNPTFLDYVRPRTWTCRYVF
Nature of the test: In vitro inhibition of acyl coenzyme A:cholesterol acyltransferase. Also on record: concentration or dose not given beside the values. Conditions: concentration not given here. The gist of the method: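 Enzyme fatty acyl-CoA:cholesterol acyltransferase (ACAT), assayed in vitro at a single drug concentration of 5.2 μg/mL. The value is the mean percent inhibition of enzyme activity.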

For test [5], the system named is Rattus norvegicus. The test is described as follows: In vivo sterol lowering activity at dose of 0.10 % of the diet. It counts as functional. The gist of the method:
as §1

Test [6] concerns Rattus norvegicus. Nature of the test: In vivo triglyceride lowering activity dosed at 0.10 % of the diet. The test is classed as functional. The gist of the method:
as §1

For test [7], the system named is Rattus norvegicus. The test is described as follows: In vivo sterol lowering activity when dosed as 0.01 % of the diet. The test is classed as functional. The essentials: as §1

Turning to `CCCCCCCCCCCCCCCCNc1ccc(C(=O)CC(=O)O)cc1`, the “serum triglyceride level, percent of control” value in test [1] turned out to be 80%; in test [2], 90%. Besides, the “serum sterol level, percent of control” value worked out at 100% in test [3] and 104% in test [5]. Moreover, the inhibition in test [4] is under 28%. Further, the “serum triglyceride, percent of control” value in test [6] is reported as 100%. Also, the “serum sterol level, % of control” value in test [7] amounted to 105%.
Regarding `CCCCCCCCCCCCCCCCNc1ccc(C(=O)NCC(O)CO)cc1` (stereo not given), the “serum triglyceride level, percent of control” value is given as 114% in test [1] and under 73% in test [2]. The entries for the “serum sterol level, percent of control” value in test [3] and in test [5] were 88% and under 72%, respectively. This compound came in with an inhibition in test [4] of under 61%. Further, the “serum triglyceride, percent of control” value in test [6] is listed as under 48%. Further, the “serum sterol level, % of control” value in test [7] is 99%.
With `CCCCCCCCCCCCCCCCNc1ccc(C(=O)CC#N)cc1`, the entries for the “serum triglyceride level, percent of control” value in test [1] and in test [2] were 132% and 140%, respectively. In addition, the figures for the “serum sterol level, percent of control” value in test [3] and in test [5] were 104% and 115%, respectively. In test [4], this compound gave an inhibition of under 22%. For the same compound, the “serum triglyceride, percent of control” value in test [6] is reported as 130%. Besides, the “serum sterol level, % of control” value in test [7] came to 107%.
Turning to `CCCCCCCCCCCCCCCCNc1ccc(C(=O)C(C)C(=O)OCC)cc1` (stereo not given), the “serum triglyceride level, percent of control” value is recorded as 87% in test [1] and 88% in test [2]. Also, the entries for the “serum sterol level, percent of control” value in test [3] and in test [5] were 87% and under 73%, respectively. Further, the inhibition in test [4] amounted to 21%. Besides, in test [6], the “serum triglyceride, percent of control” value is given as under 66%. Besides, the “serum sterol level, % of control” value in test [7] worked out at 100%.
Regarding `CCCCCCCCCCCCCCCCNc1ccc(C(=O)NS(=O)(=O)c2ccc(N)cc2)cc1`, the “serum triglyceride level, percent of control” value in test [1] is on record as 78%; in test [2], 87%. Further, the “serum sterol level, percent of control” value in test [3] is given as 89%; in test [5], 105%. Moreover, the inhibition in test [4] stood at 14%. Moreover, the “serum triglyceride, percent of control” value in test [6] is on record as 111%. The “serum sterol level, % of control” value in test [7] is 93%.
As for `CCCCCCCCCCCCCCCCNc1ccc(C(=O)C(C(=O)OCC)C(=O)OCC)cc1`, the “serum triglyceride level, percent of control” value in test [1] is given as under 68%; in test [2], under 66%. Moreover, the “serum sterol level, percent of control” value is given as 96% in test [3] and under 87% in test [5]. Also, the inhibition in test [4] was 9%. In addition, the “serum triglyceride, percent of control” value in test [6] is given as under 59%. In test [7], the “serum sterol level, % of control” value came to 100%.
Turning to `CCCCCCCCCCCCCCCCNc1ccc(O)cc1`, the “serum triglyceride level, percent of control” value in test [1] is listed as 118%; in test [2], 124%. Moreover, the “serum sterol level, percent of control” value in test [3] came to 99%; in test [5], 92%. The inhibition in test [4] stood at 0%. Moreover, the “serum triglyceride, percent of control” value in test [6] was determined as 104%. For the same compound, the “serum sterol level, % of control” value in test [7] is reported as 104%.
`CCCCCCCCCCCCCCCCNc1ccc(C(=O)OC2COC(c3ccccc3)OC2)cc1` (stereo not given): the “serum triglyceride level, percent of control” value in test [1] is 103%. The compound also returned a Diet in test [2] of 68%. For the same compound, the “serum sterol level, percent of control” value was 91% in test [3] and 99% in test [5]. Moreover, the inhibition in test [4] was found to be 0%. Also, in test [6], the “serum triglyceride, percent of control” value came out at 78%. In addition, the “serum sterol level, % of control” value in test [7] came to 95%.
On to `CCCCCCCCCCCCCCCCNc1ccc(CCCC(=O)O)cc1`, for which the entries for the “serum triglyceride level, percent of control” value in test [1] and in test [2] were under 68% and under 61%, respectively. Moreover, the “serum sterol level, percent of control” value in test [3] was determined as 95%; in test [5], 97%. In test [4], the inhibition was under 32%. Besides, the “serum triglyceride, percent of control” value in test [6] was under 51%. For the same compound, the “serum sterol level, % of control” value in test [7] was determined as 100%.
On to `CCCCCCCCCCCCCCN(CC)c1ccc(C(=O)O)cc1`, for which the “serum triglyceride level, percent of control” value in test [1] is recorded as 90%; in test [2] it was 92%. In addition, the “serum sterol level, percent of control” value in test [3] amounted to 98%; in test [5], 88%. For the same compound, in test [4], the inhibition was under 38%. The “serum triglyceride, percent of control” value in test [6] turned out to be 80%. In addition, the “serum sterol level, % of control” value in test [7] is recorded as 93%.
`CCCCCCCCCCCCCCCCNc1cc(C(=O)[O-])cc(C(=O)[O-])c1.[Na+].[Na+]`: the “serum triglyceride level, percent of control” value in test [1] amounted to 96%; in test [2], 115%. The “serum sterol level, percent of control” value in test [3] is on record as 99%; in test [5], 90%. In addition, the inhibition in test [4] worked out at 0%. Besides, in test [6], the “serum triglyceride, percent of control” value amounted to 103%. Moreover, the “serum sterol level, % of control” value in test [7] was determined as 92%.
As for `CCCCCCCCCCCCCCCCN(C=O)c1ccc(C(=O)OCC)cc1`, the entries for the “serum triglyceride level, percent of control” value in test [1] and in test [2] were 102% and 90%, respectively. Besides, the “serum sterol level, percent of control” value in test [3] came out at 117%; in test [5], 96%. The compound further registered an inhibition in test [4] of 9%. Also, in test [6], the “serum triglyceride, percent of control” value turned out to be 75%. Besides, the “serum sterol level, % of control” value in test [7] came to 101%.
As to `CCCCCCCCCCCCCCCCN(C=O)c1ccc(C(=O)O)cc1`, the “serum triglyceride level, percent of control” value stood at 77% in test [1] and 100% in test [2]. Also, the entries for the “serum sterol level, percent of control” value in test [3] and in test [5] were 96% and 105%, respectively. Further, the inhibition in test [4] came to 12%. In test [6], the “serum triglyceride, percent of control” value was 78%. Besides, the “serum sterol level, % of control” value in test [7] was under 89%.
For `CCCCCCCCCCCCCCCCNc1ccc(C(=O)O)cc1C`, the “serum triglyceride level, percent of control” value turned out to be 75% in test [1] and 96% in test [2]. Further, the “serum sterol level, percent of control” value in test [3] is 92%; in test [5], under 91%. The same compound had an inhibition in test [4] of 1%. Moreover, in test [6], the “serum triglyceride, percent of control” value came out at 101%. Also, the “serum sterol level, % of control” value in test [7] was 94%.
In the case of `CCCCCCCCCCCCCCCCNc1ccc(C(=O)OCC(=O)OC)cc1`, the “serum triglyceride level, percent of control” value in test [1] is given as 79%; in test [2], 72%. Besides, the “serum sterol level, percent of control” value in test [3] is under 76%; in test [5] it was under 71%. Also, in test [4], the inhibition is under 24%. Further, the “serum triglyceride, percent of control” value in test [6] is recorded as 74%. Moreover, the “serum sterol level, % of control” value in test [7] is reported as 84%.
Take `CCCCCCCCCCCCCCCCNc1ccc(C(=O)Oc2ccc(C(=O)O)cc2)cc1`: the “serum triglyceride level, percent of control” value in test [1] was found to be 98%; in test [2] it was 81%. Moreover, the “serum sterol level, percent of control” value turned out to be 95% in test [3] and 93% in test [5]. The same compound displayed an inhibition in test [4] of under 18%. In test [6], the “serum triglyceride, percent of control” value was 109%. In addition, the “serum sterol level, % of control” value in test [7] stood at 105%.
For `CCCCCCCCCCCCCCCCNc1ccc(C(=O)O)c(F)c1`, the entries for the “serum triglyceride level, percent of control” value in test [1] and in test [2] were 77% and 79%, respectively. Besides, the “serum sterol level, percent of control” value is listed as under 77% in test [3] and under 75% in test [5]. The compound further registered an inhibition in test [4] of 57%. Also, the “serum triglyceride, percent of control” value in test [6] is on record as under 40%. Further, the “serum sterol level, % of control” value in test [7] worked out at 93%.
Regarding `Br.CCCCCCCCCCCCCCCCNc1ccc(OC(C)=O)cc1`, the figures for the “serum triglyceride level, percent of control” value in test [1] and in test [2] were 108% and 146%, respectively. Moreover, the “serum sterol level, percent of control” value in test [3] worked out at 95%; in test [5], 91%. Also, the inhibition in test [4] amounted to 12%. In test [6], the “serum triglyceride, percent of control” value is on record as 117%. Also, in test [7], the “serum sterol level, % of control” value stood at 92%.
For the compound `CCCCCCCCCCCCCCCCNc1ccc(C(=O)OCC(C)O)cc1` (stereo not given), the “serum triglyceride level, percent of control” value in test [1] is under 67%; in test [2], under 61%. In addition, the “serum sterol level, percent of control” value in test [3] is under 82%; in test [5], under 89%. This compound registered an inhibition in test [4] of under 19%. Moreover, the “serum triglyceride, percent of control” value in test [6] is recorded as under 59%. The “serum sterol level, % of control” value in test [7] is reported as 96%.
For the compound `CCCCCCCCCCCCCCCCNc1ccc(C(=O)OCC(C)(C)CO)cc1`, the “serum triglyceride level, percent of control” value amounted to 103% in test [1] and 92% in test [2]. In addition, the “serum sterol level, percent of control” value in test [3] is reported as 93%; in test [5], 101%. This compound displayed an inhibition in test [4] of 13%. Further, the “serum triglyceride, percent of control” value in test [6] was found to be 101%. In test [7], the “serum sterol level, % of control” value is given as 97%.

As usually defined, the inhibition is the share of the control response that was lost under treatment.
